Shown are actives, neighbours in structure and some others; about 3.7% of the full set was active somewhere.
Kir21 block: blocks the mouse Kir2.1 inward-rectifier potassium channel | AID 1672 | hit rate 0.85% among 310,000 | HEK293-Kir2.1, FluxOR thallium flux fluorescence; stronger effect = lower value | B-score at 10 µM | P35561;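 active = fluorescence ratio B-score at or below minus 3 SD of library scores, with starting-brightness B-score within 2 SD, cut at about -4.2 in these data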;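 also: channel flux triggered by added potassium and thallium sulfate stimulus; B-score of peak minus minimum fluorescence over baseline after thallium stimulus; more negative B-score means stronger Kir2.1 block with less thallium influx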
KCNK9 block: inhibitors of human KCNK9 two-pore domain potassium channel. Q9NPC2. HEK293 KCNK9, FluxOR thallium flux fluorescence; stronger effect = lower value. B-score at 10 µM. hit rate 1.2% among 310,000;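 active = ratio B-score over 3 SD below the library mean, with starting fluorescence within 5 SD of its mean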;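 also: negative B-score means less thallium flux so channel inhibition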
KCNQ1 pot: potentiates or activates the human KCNQ1 potassium channel; hit rate 0.35% among 310,000; AID 2648; CHO-K1 KCNQ1, thallium flux FluxOR fluorescence; stronger effect = higher value; B-score at 10 µM; P51787;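 active = fluorescence ratio B-score, a plate-corrected score, at least three library SD, with initial intensity B-score within 5 SD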
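Medium – assay buffer, equal DMSO in all wells · Material – CHO-K1 cell line with stable KCNQ1 potassium channel expression · Signal – kinetic FluxOR thallium fluorescence, 10-s 1-Hz baseline, 110-s post-stimulus read · Compound – single concentration per compound, DMSO matched to controls · Schedule – 37 °C overnight plating, 90-min dark dye load, 20-min compound pretreatment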
hERG protect: hERG (human) protection from proarrhythmic block; activation (rescue from dofetilide block), less the hit threshold, % at 10 µM; hit rate 0.51% among 310,000; Q12809; CHO-hERG, FluxOR thallium flux, dofetilide IC70 present;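 active = activation above the mean of controls blocked by dofetilide plus 5 SD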;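 also: thallium influx through hERG after potassium depolarization seen as dye fluorescence rise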
KCNK3 block: human KCNK3 channel inhibition, primary screen | O14649 | CHO-KCNK3 thallium flux, FluxOR fluorescence; stronger effect = lower value | B-score at 10 µM | hit rate 0.84% among 340,000 | AID 602410;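 active = B-score under library mean minus 4 SD, starting fluorescence ratio at most library mean plus 5 SD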;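 also: more negative B-score means stronger inhibition of thallium flux through KCNK3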
Target sequence (O14649 whole entry, looked up): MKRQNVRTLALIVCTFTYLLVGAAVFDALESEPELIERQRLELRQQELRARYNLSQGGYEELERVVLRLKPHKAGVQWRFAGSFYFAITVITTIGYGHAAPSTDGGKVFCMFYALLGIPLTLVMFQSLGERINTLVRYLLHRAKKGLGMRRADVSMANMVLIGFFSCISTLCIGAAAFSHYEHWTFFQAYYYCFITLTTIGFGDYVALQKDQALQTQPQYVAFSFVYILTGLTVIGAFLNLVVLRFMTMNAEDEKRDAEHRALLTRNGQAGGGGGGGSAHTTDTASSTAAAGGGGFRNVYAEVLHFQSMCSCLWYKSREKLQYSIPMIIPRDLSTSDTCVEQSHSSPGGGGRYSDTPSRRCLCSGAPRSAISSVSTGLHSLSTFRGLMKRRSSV
KCNQ1 block: blocks the human KCNQ1 potassium channel | CHO-K1 KCNQ1, FluxOR thallium flux fluorescence; stronger effect = higher value | B-score at 10 µM | hit rate 1.3% among 310,000 | AID 2642;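 active = compounds whose thallium flux B-score, printed positive for inhibition, exceeds three library SD while starting fluorescence stays within three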;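 also: channel opened by potassium depolarization with thallium stimulus after 20 min compound exposure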
KCNQ1 inh valid: reconfirmed blocker of the human KCNQ1 potassium channel; shares compounds with KCNQ1 block; inhibition, % at 10 µM; hit rate 93% among 1,600; KCNQ1 cell line, FluxOR thallium flux fluorescence;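 active = primary screen active, with duplicate mean exceeding buffer control mean plus 3 SD of buffer wells, cut at about 28% in these data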;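 also: 0% = buffer control ratio and 100% = XE991 inhibitor control ratio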
CHO Tl flux: activity in parental CHO cells lacking KCNQ1. shares compounds with KCNQ1 block. parental CHO-K1, FluxOR thallium flux fluorescence ratio; stronger effect = lower value; zero means no signal rise above baseline. fluorescence ratio (Tl flux) at 10 µM. hit rate 21% among 1,600. AID 588366;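 active = mean of duplicate thallium-flux fluorescence ratios in parental host cells more than 5 SD below the buffer control mean, cut at about 0.38 in these data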;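 also: ratio is peak minus minimum fluorescence divided by baseline fluorescence; actives read low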
KCNQ1 APC inh: human KCNQ1 inhibition validated by electrophysiology; AID 624120; hit rate 20% among 490; shares compounds with KCNQ1 block; calls only at 10 µM; KCNQ1-CHO cells, automated patch clamp current;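 active = KCNQ1 current drop exceeding 3 SD of negative control wells, seen in both duplicate runs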;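 also: steady state current during a 2 s step from -80 to +40 mV; negative values mean current inhibition and positive values mean potentiation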
KCNQ2 spec: rat KCNQ2 inhibition in KCNQ1 inhibitor specificity screen | hit rate 71% among 1,600 | AID 651746 | shares compounds with KCNQ1 block | KCNQ2 cells, FluxOR thallium flux fluorescence | inhibition, % at 10 µM;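 active = mean percent inhibition of the KCNQ2 thallium signal more than 5 SD above the buffer-only control wells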;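 also: KCNQ2 expressed in CHO cells; 0% = buffer control wells and 100% = XE-991 inhibitor control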
KCNQ1-KCNE1 inh: KCNQ1 inhibitor that also blocks human KCNQ1/KCNE1 channel. shares compounds with KCNQ1 block. KCNQ1/KCNE1 cells, FluxOR thallium flux fluorescence. inhibition, % at 10 µM. hit rate 77% among 1,600. AID 652147;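 active = mean percent inhibition of duplicate wells above the buffer-only control mean plus 3 SD of those controls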;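 also: 0% = buffer only wells and 100% = XE-991 inhibitor control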
* hit, by the source's call; i = inactive; · = no result shown; + = active, no number.

SMILES	Kir21 block	KCNK9 block	KCNQ1 pot	hERG protect	KCNK3 block	KCNQ1 block	KCNQ1 inh valid	CHO Tl flux	KCNQ2 spec	KCNQ1-KCNE1 inh	others
COC(=O)c1c(C)oc2ccc(N(C(=O)c3ccncc3)S(=O)(=O)c3ccc(C)cc3C)cc12	-0.63	i	i	-11	i	9*	135*	0.39	127%*	131%*	KCNQ1 APC inh=i
CC(NC(=O)c1cc(COc2ccc3ncccc3c2)on1)c1ccc(F)cc1 (stereo not drawn)	0.14	i	i	-26	i	10*	108*	0.44	92%*	92%*	KCNQ1 APC inh=+
O=C(Nc1nc2ccccc2[nH]1)c1ccc(Cl)c(S(=O)(=O)N2CCCC2)c1	-0.25	i	i	-9	i	11*	0	0.5	i	36%*
O=C(Nc1cccc(Cl)c1)Nc1ccnc(-c2cccnc2)n1	-2.8	i	i	-9	i	6*	74*	0.52	i	i
CCCC(C(=O)NC1CCCC1)N(CC1CCCO1)C(=O)CNS(=O)(=O)c1ccccc1 (stereo not drawn)	-0.78	i	i	-6	i	i	·	·	·	·
COc1c(F)cc2[nH]c3c(c2c1F)CCNC3=O	0.03	i	i	-5	i	i	·	·	·	·
COc1cc(OC)cc(C(=O)OCCCOC(=O)c2cc(OC)cc(OC)c2)c1	0.39	i	i	-7	i	i	·	·	·	·
COc1ccc(CN2C(=O)[C@@H]3Cc4c([nH]c5ccccc45)C(C)(C)N3C2=O)cc1	-0.39	i	i	-4	i	i	·	·	·	·
CN(C)CCCN1c2ccccc2Sc2ccccc21	-2.1	i	i	-4	i	i	·	·	·	·
CCOC(=O)[C@@H]1[C@H]2COc3ccccc3[C@@H]2N2C(=O)N(c3ccccc3)C(=O)[C@@]12C	0.93	i	i	-6	i	i	·	·	·	·
CC1CC1c1ccc(/C=C(\C#N)C(=O)Nc2ccccc2Cl)o1 (stereo not drawn)	-0.24	i	i	-13	i	i	·	·	·	·
CN(C)c1ccc(N=Nc2ccccc2C(=O)OCC(=O)N(C)c2ccccc2)cc1	1.1	i	i	-7	i	8*	99*	0.42	93%*	121%*	KCNQ1 APC inh=i
CCCCC(=O)O[C@H]1CC[C@H]2[C@@H]3CCc4cc(O)ccc4[C@H]3CC[C@]12C	0.01	i	i	-5	i	6*	72*	0.44	63%*	100%*
CC(C)CCc1noc(CN2CCC(CCN3CCCC3=O)CC2)n1	3.1	i	i	-12	i	i	·	·	·	·
Cc1cccc2[nH]c3c(N4CC=C(c5ccc(F)cc5)CC4)ncnc3c12	0.13	i	i	-14	i	14*	162*	0.33*	134%*	+
CC(=O)NCCc1nc2cc(NS(=O)(=O)c3ccccc3)ccc2n1C	-0.02	i	i	-3	i	i	·	·	·	·
O=C(O/N=C\c1ccc(N2CCCCC2)c([N+](=O)[O-])c1)c1ccc(Cl)cc1Cl	0.33	i	i	-8	i	i	·	·	·	·
CC(C)N1CCc2c(sc(NC(=S)NC(=O)c3ccccc3)c2C#N)C1	-3.5	i	i	-16	i	7*	0	0.5	i	48%*
Cc1ccc2[nH]c3c(NCc4ccco4)ncnc3c2c1	0.09	i	i	-20	i	9*	102*	0.45	70%*	39%*	KCNQ1 APC inh=i
Cc1ccccc1C(=O)NNc1ccc(-c2csnn2)cc1	-0.06	i	i	-6	i	i	·	·	·	·
COc1ccc(-c2cc3ncc(C(C)=O)c(C)n3n2)cc1	0.15	i	i	-6	i	i	·	·	·	·

High-throughput results (PubChem)
